From ChEMBL document CHEMBL1131598, “Synthesis and anticonvulsant activity of a new class of 2-[(arylalky)amino]alkanamide derivatives” (J Med Chem, 1998)

Legend:
Mus musculus [1] = assay: Anticonvulsant potency using the intravenous-BIC (bicuculline) test in mice; format: functional
How it was run: (§1)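 Male Crl:CD-1(ICR)BR mice (22-24 g) were dosed orally at 5 mL/kg 60 min before bicuculline 0.6 mg/kg, a dose giving tonic extensor convulsions in at least 97% of vehicle-treated mice. Protection from tonic extension was scored for each mouse. ED50 (95% confidence interval) was obtained by probit analysis, with 10-20 animals per dose.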

Mus musculus [2] = species on record: Mus musculus; assay: Anticonvulsant potency using the maximal electroshock test in mice; format: functional
How it was run: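 Male mice received intra-aural shocks through clip electrodes (0.7 s, 28 mA, 80 Hz pulse train, 0.4 ms pulses), a stimulus giving hindlimb tonic extension in at least 97% of controls. Compound was given orally 60 min or ip 30 min beforehand, at 5 mL/kg. Protection meant complete suppression of the hindlimb tonic extensor component. ED50 (95% confidence interval) was obtained by probit analysis, with 10-20 animals per dose.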

[3] = Toxicity using neurological impairment measured by rotarod test in mice; details: mouse, in vivo
How it was run: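 Trained male Crl:CD-1(ICR)BR mice (22-24 g) were dosed orally at 5 mL/kg 60 min before testing on a 3-cm rod rotating at 10 rpm. Falls during a 2-min period were counted. TD50, the dose making 50% of animals fall, was calculated by probit analysis, with 10-20 animals per dose.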

Mus musculus [4] = assay: Compound was tested for anticonvulsant potency using the intravenous-BIC (bicuculline) test in mice; compound at 200 mg/kg induced impaired gait, loss of the righting reflex, and impaired breathing; format: functional; how it was run: as §1
Mus musculus [5] = assay: Anticonvulsant potency using the PTX (picrotoxin) test in mice by peroral administration; format: functional; details: po
Mus musculus [6] = assay: Compound was tested for anticonvulsant potency using the STRY (strychnine) test in mice upon peroral administration; format: functional; details: po
Mus musculus [7] = assay: Compound was tested for anticonvulsant potency using the 3-MPA (3-mercaptopropionic acid) test in mice upon peroral administration; format: functional; details: po
How it was run: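 Male Crl:CD-1(ICR)BR mice (22-24 g) were dosed orally at 5 mL/kg 60 min before 3-mercaptopropionic acid 60 mg/kg sc, a dose convulsing at least 97% of vehicle-treated mice. The end point was hindlimb tonic extension. ED50 (95% confidence interval) was obtained by probit analysis, with 10-20 animals per dose.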

Mus musculus [8] = assay: Compound was tested for anticonvulsant potency using the intravenous-BIC (bicuculline) test in mice; 5 out of 20 mice exhibited anticonvulsant activity; format: functional
Mus musculus [9] = assay: Compound was tested for anticonvulsant potency using the intravenous-BIC (bicuculline) test in mice; 0 out of 20 mice exhibited anticonvulsant activity; format: functional
Mus musculus [10] = species on record: Mus musculus; assay: Compound was tested for toxicity using neurological impairment measured by rotarod test in mice; format: functional
How it was run: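 Trained male Crl:CD-1(ICR)BR mice, 22-24 g, dosed orally 60 min before being placed on a 3-cm rod turning at 10 rpm. Mice falling during a 2-min test were counted. Dosing volume 5 mL/kg, 10-20 animals/dose. TD50, the dose making 50% fall, by probit analysis with 95% confidence interval. Some values given as fraction affected at one dose.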

SMILES	ED50 (Mus musculus [1]) [mg/kg]	ED50 (Mus musculus [2]) [mg/kg]	TD50 [3] [mg/kg]	other results
C[C@@H](NCc1ccc(COc2ccccc2)cc1)C(N)=O	40.3	10.6	597	
NC(=O)[C@@H](CO)NCc1ccc(OCc2ccccc2)cc1	133			
C[C@@H](NCc1ccc(SCc2ccccc2)cc1)C(N)=O	24.8	8.6	633	
CNC(=O)[C@H](CCSC)NCc1ccc(OCc2ccccc2)cc1	239			
CNC(=O)[C@@H](CO)NCc1ccc(OCc2cccc(C(F)(F)F)c2)cc1	19.5	13.1	750	
C[C@@H](NCc1ccc(OCc2ccc(F)cc2)cc1)C(N)=O	132	16.3		
CNC(=O)[C@@H](CO)NCc1ccc(OCc2ccccc2C(F)(F)F)cc1	85.6			
CNC(=O)[C@@H](NCc1ccc(OCc2ccccc2)cc1)C(C)C	55.4			
C[C@@H](NCc1ccc(CCc2ccccc2)cc1)C(N)=O	40.3	17.8	630	
CNC(=O)[C@@H](CO)NCc1ccc(OCc2ccccc2)cc1		22.8		ED50 (Mus musculus [4]): 16.3 mg/kg
CNC(=O)[C@@H](CO)NCc1ccc(OCc2cccc(OC)c2)cc1	109			
C[C@@H](NCc1ccc(NCc2ccccc2)cc1)C(N)=O	9.3	11.5	217	ED50 (Mus musculus [5]): 37.5 mg/kg; ED50 (Mus musculus [6]): 50.3 mg/kg; ED50 (Mus musculus [7]): 16.3 mg/kg
C[C@@H](NCc1ccc(OCC2CC2)cc1)C(N)=O	124			
C[C@@H](NCc1ccc(OCc2ccccc2F)cc1)C(N)=O	25.8	7	549	
C[C@@H](NCc1ccc(OCCc2ccccc2)cc1)C(N)=O	24.9	12.2	1120	
CC[C@@H](NCc1ccc(OCc2ccccc2)cc1)C(N)=O	55	7.2	277	
CNC(=O)CNCc1ccc(OCc2cccc(Cl)c2)cc1	30.5	48.6		
C[C@@H](NCc1ccc(/C=C/c2ccccc2)cc1)C(N)=O				ED50 (Mus musculus [8]): 400 mg/kg
C[C@@H](NCc1ccc(Oc2ccccc2)cc1)C(N)=O	64	41.5		
C[C@@H](NCc1ccc(CNc2ccccc2)cc1)C(N)=O	119			
CCCCC(C)NCC(N)=O (stereo not drawn)	640			

SMILES	ED50 (Mus musculus [1]) [mg/kg]	ED50 (Mus musculus [2]) [mg/kg]	TD50 [3] [mg/kg]	other results
C[C@@H](NCc1ccc(OCc2ccco2)cc1)C(N)=O	116			
NC(=O)CNC(=O)c1ccc(OCc2cccc(Cl)c2)cc1				ED50 (Mus musculus [8]): 400 mg/kg
CNC(=O)[C@@H](CCSC)NCc1ccc(OCc2ccccc2)cc1				ED50 (Mus musculus [9]): > 400 mg/kg
NC(=O)CNc1ccc(OCc2cccc(Cl)c2)cc1				ED50 (Mus musculus [8]): 400 mg/kg
C[C@H](Nc1cccc(OCc2ccccc2)c1)C(N)=O	79.7			
C[C@@H](NCc1ccc(OCc2ccoc2)cc1)C(N)=O	152			
CNC(=O)[C@H](Cc1ccccc1)NCc1ccc(OCc2ccccc2)cc1	61.2			
NC(=O)CNCCc1ccc(OCc2cccc(Cl)c2)cc1	192			
CN(CC(N)=O)Cc1ccc(OCc2cccc(Cl)c2)cc1	114	70		
CNC(=O)[C@@H](CO)NCc1ccc(OCc2ccccc2F)cc1	12.4	19.8	371	
CC[C@H](NCc1ccc(OCc2ccccc2)cc1)C(N)=O	119			
C[C@@H](NCc1ccc(OCc2ccccc2Cl)cc1)C(N)=O	17.4	50.8	525	
C[C@@H](NCc1ccc(OCc2ccccn2)cc1)C(N)=O	172			
C[C@@H](NCc1ccc(OCC2CCCCC2)cc1)C(N)=O	131			
NC(=O)CNCc1ccc(OCc2cccc(Cl)c2)cc1	107	28.5		
CNC(=O)[C@H](CC(C)C)NCc1ccc(OCc2ccccc2)cc1				ED50 (Mus musculus [8]): > 100 mg/kg
CN(C)C(=O)CNCc1ccc(OCc2cccc(Cl)c2)cc1				ED50 (Mus musculus [4]): 54.2 mg/kg
C[C@@H](NCc1ccc(OCc2cccs2)cc1)C(N)=O	61.6			
NC(=O)CNCc1ccccc1	490			
C[C@H](Nc1ccccc1OCc1ccccc1)C(N)=O	210			
C[C@H](NCc1ccc(OCc2ccccc2Cl)cc1)C(N)=O				ED50 (Mus musculus [4]): 18.4 mg/kg

SMILES	ED50 (Mus musculus [1]) [mg/kg]	ED50 (Mus musculus [2]) [mg/kg]	TD50 [3] [mg/kg]	other results
CNC(=O)[C@H](NCc1ccc(OCc2ccccc2)cc1)C(C)O (stereo partly drawn)				ED50 (Mus musculus [4]): 21 mg/kg
CNC(=O)[C@@H](NCc1ccc(OCc2ccccc2)cc1)C(C)O (stereo partly drawn)				ED50 (Mus musculus [4]): 34.2 mg/kg
C[C@@H](NCc1ccc(-c2ccccc2)cc1)C(N)=O	231			
CNC(=O)[C@@H](CC(C)C)NCc1ccc(OCc2ccccc2)cc1	192			
CNC(=O)[C@H](C)NCc1ccc(OCc2ccccc2)cc1	8.4	7	224	
CNC(=O)[C@H](NCc1ccc(OCc2ccccc2)cc1)C(C)C	112			
NC(=O)CNCc1ccc(OCc2ccccc2)cc1	68.6	11.5	473	
C[C@@H](NCc1ccc(OCc2cccnc2)cc1)C(N)=O				ED50 (Mus musculus [9]): > 400 mg/kg
C[C@@H](NCc1ccc(OCc2ccsc2)cc1)C(N)=O	114			
CNC(=O)[C@@H](CO)NCc1ccc(OCc2cccc(C)c2)cc1	41.3	30.6	1250	
CNC(=O)[C@@H](CO)NCc1ccc(OCc2ccc(Cl)cc2)cc1	216			
C[C@@H](NCc1ccc(Cc2ccccc2)cc1)C(N)=O	15.7	22.5	752	
NC(=O)CNCCc1ccccc1	286			
C[C@@H](NCc1ccc(OCc2cccc(F)c2)cc1)C(N)=O	26.9	8	626	ED50 (Mus musculus [5]): 60.6 mg/kg; ED50 (Mus musculus [6]): 104 mg/kg; ED50 (Mus musculus [7]): 21.5 mg/kg
CNC(=O)[C@@H](CO)NCc1ccc(OCc2cccc(F)c2)cc1	25.1	13	915	ED50 (Mus musculus [5]): 120 mg/kg; ED50 (Mus musculus [6]): > 250 mg/kg; ED50 (Mus musculus [7]): 35.6 mg/kg
C[C@@H](NCc1ccc(OCCCc2ccccc2)cc1)C(N)=O	19	6.7	584	ED50 (Mus musculus [5]): 35.4 mg/kg; ED50 (Mus musculus [6]): 75.4 mg/kg; ED50 (Mus musculus [7]): 16.2 mg/kg
NC(=O)N1c2ccccc2C=Cc2ccccc21 [CARBAMAZEPINE]	6.7	9.8	106	ED50 (Mus musculus [5]): 40.6 mg/kg; ED50 (Mus musculus [6]): 43.8 mg/kg; ED50 (Mus musculus [7]): 20.1 mg/kg
CN1C(=O)CN=C(c2ccccc2)c2cc(Cl)ccc21 [DIAZEPAM]	0.29	1.2		ED50 (Mus musculus [5]): 0.52 mg/kg; ED50 (Mus musculus [6]): 0.58 mg/kg; ED50 (Mus musculus [7]): 0.62 mg/kg; TD50 (Mus musculus [10]): 6.8 mg/kg
Nc1nnc(-c2cccc(Cl)c2Cl)c(N)n1 [LAMOTRIGINE]	10.2	2.2	84	ED50 (Mus musculus [6]): > 40 mg/kg; ED50 (Mus musculus [7]): > 40 mg/kg
CCCCCNCC(N)=O [MILACEMIDE]	701			
CCCC(CCC)C(=O)O [VALPROIC ACID]	414		1180	ED50 (Mus musculus [5]): 350 mg/kg; ED50 (Mus musculus [6]): 538 mg/kg; ED50 (Mus musculus [7]): 167 mg/kg
